The source of these data is PubChem BioAssay.

Unmarked numbers belong to inactive results. Inconclusive results are not listed. Activity calls are given as the source filed them.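 The calls were made as follows, unless noted: active = RAM network inhibition above 8.4% in each of two replicates, 3 SD over the compound average; inconclusive = above 8.4% inhibition in only one replicate; inactive = 8.4% inhibition or less in each replicate.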

The nature of assay [1]: S. cerevisiae growth inhibition in permissive medium (OD615), pilot counter-assay for S. cerevisiae lifespan shortening project, permissive growth control (AID 705;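 active = growth inhibition above 25% in both replicates, a cutoff set 3 SD above the mean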). The settings on record: OD615, 24 h, at 10 µM, active compounds read high. The gist of the method:
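Material: engineered DeaD yeast; Compound: one dose 10 µM, DMSO 0.25% final; Detection: absorbance (optical density) at 615 nm; Buffer or medium: permissive raffinose/galactose medium; Timing: 24 h exposure, 30 °C.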

Assay [2] can be described thus: S. cerevisiae growth inhibition in restrictive medium, OD615, pilot screen, restrictive growth control, yeast lifespan reduction project (AID 706;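 active = growth inhibition above a set limit, 3 SD over mean compound inhibition, in both replicates, cut at about 43% in these data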;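 also: modified DeaD lifespan yeast strain shifted to restrictive glucose medium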). Particulars: OD615, 48 h, at 10 µM, active compounds read high. In short, it runs like this:
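Buffer or medium: restrictive glucose medium (CSMM-D); test system: modified S. cerevisiae; doses: single dose of 10 µM compound final, 0.25% DMSO; schedule: 48 h compound exposure at 30 °C; detection: absorbance (optical density) measured at 615 nm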

Assay [3] can be described thus: viability of HCT116 without oncogenic beta-catenin – human colon tumor cells, pilot screen (AID 823;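 active = cell viability at or below a set limit in both duplicate runs, the limit being the all-compound median minus 4 SD, cut at about 23% in these data, passing the limit was not always enough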;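 also: 0% = wells killed by 20 µM Hyamine and 100% = untreated DMSO cell wells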). The settings on record: HCT116 beta-catenin knockout viability, CellTiter-Glo, 60 h; at 10 µM; active compounds read low.
Assay [4] in a line: viability of PTEN-null HCT116 cells – cell-based, HCT116 clonal line, CellTiter-Glo, pilot screen (AID 824;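 active = viability at or below 27.92% in each of two runs, the all-compound median minus 4 SD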;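 also: 0% = 20 µM Hyamine control and 100% = vehicle cell control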). Particulars: HCT116 PTEN-deleted viability, 60 h, at 10 µM, active compounds read low.
Assay [5] can be described thus: RAM pathway blockade in budding yeast – dse1pr::URA3 reporter, 5-FOA selection, pilot screen (AID 869;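 active = inhibition over a set limit, the all-compound mean plus 3 SD, in both replicate runs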;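 also: 0% = DMSO wells with no growth and 100% = 10 µM 1-NA-PP1 with full growth; RAM network block rescues cells from 5-FOA so hits raise OD615 growth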). Particulars: S. cerevisiae dse1pr::URA3 5-FOA growth, OD615, 2 d; at 10 µM; active compounds read high; strain carries analog-sensitive mutant Cbk1 kinase.
Assay [6] in a line: RAM signaling pathway blockade in yeast – S. cerevisiae, Pdr1DBD-CYC8 efflux-inhibited sensitized strain, primary screen (AID 1298).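 Also: 0% = DMSO untreated cells without growth and 100% = 10 µM 1-NA-PP1 full growth; higher means more yeast growth rescued from 5-FOA killing.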 The settings on record: S. cerevisiae cbk1-as DSE1-URA3 strain, 5-FOA growth OD615, 2 d; at 50 µM; active compounds read high.
Assay [7] is described as follows: doxorubicin toxicity protection in MRP-1 cells – H69AR cells, CellTiter-Glo, duplicate, MRP-1 activator project, pilot screen (AID 807;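 active = viability increase at or above a cutoff of the median across tested compounds plus 3 SD, cut at about 8.5% in these data, passing the limit was not always enough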;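 also: compound pretreatment 18-22 h then 72 h combined with doxorubicin; 0% = doxorubicin alone and 100% = vehicle without doxorubicin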). Particulars: H69AR viability with doxorubicin, CellTiter-Glo luminescence; at 10 µM; active compounds read high.

Turning to `O=C1Cc2ccccc2C(=O)N1CCc1ccccc1`, the growth inhibition in assay [1] was 12.3%; in assay [2], 66% (active). For the same compound, the viability was 97.2% in assay [3] and 92.8% in assay [4]. For the same compound, the inhibition in assay [5] was 1.75%. Moreover, the RAM network inhibition in assay [6] was 2.61%.

On to `COc1ccccc1CNC(=O)CN1CCN(Cc2ccc(Cl)cc2)C1=O`, for which the growth inhibition in assay [1] was 7.3%; in assay [2], 10.3%. Further, the viability in assay [3] is 98.3%; in assay [4] it was 92.5%. Also, the inhibition in assay [5] is 1.5%. Besides, the RAM network inhibition in assay [6] is 0.67%.

As to `Oc1c(C(c2cccs2)N2CCN(c3cccc(Cl)c3)CC2)sc2ncnn12` (stereo not drawn), the growth inhibition was -8.2% in assay [1] and 5.16% in assay [2]. Moreover, the viability in assay [3] was 88.1%; in assay [4], 90.5%. The inhibition in assay [5] was 1.94%. In addition, the RAM network inhibition in assay [6] is 3.42%.

For the compound `Cc1noc(/C=C/N(C)C)c1S(=O)(=O)N1CCCC(C(=O)NC2CCCCC2C)C1` (stereo not drawn), the growth inhibition is -2.76% in assay [1] and -6.36% in assay [2]. Moreover, the viability in assay [3] is 87.1%; in assay [4], 83.2%. The inhibition in assay [5] is 1.89%. Also, in assay [6], the RAM network inhibition was 7.7%.

For the compound `O=C(CSCc1ccc(Cl)cc1)NCC1CCCO1` (stereo not drawn), the growth inhibition in assay [1] was -7.79%; in assay [2] it was -2.08%. Also, the results for the viability in assay [3] and in assay [4] were 102% and 101%, respectively. In addition, the inhibition in assay [5] was 1.34%. Moreover, the RAM network inhibition in assay [6] is 3.99%.

`Cc1ccc(-c2nn3c(C)nnc3s2)cc1NC(=O)c1ccc(Br)o1`: in assay [1], the growth inhibition was 4.25%. Moreover, the viability increase in assay [7] was -3.03%. Also, the values for the viability in assay [3] and in assay [4] were 105% and 93%, respectively. Further, the inhibition in assay [5] was 3%. Besides, the RAM network inhibition in assay [6] was 8.4%.

As for `CCc1ccc(NC(=O)Cn2c(=O)oc3cc(S(=O)(=O)N4CCOCC4)ccc32)cc1`, the results for the growth inhibition in assay [1] and in assay [2] were -11% and -13.3%, respectively. Also, the viability was 99.8% in assay [3] and 89.2% in assay [4]. Further, the inhibition in assay [5] was 1.83%. Besides, the RAM network inhibition in assay [6] is 8.19%.

As to `Cc1onc(-c2ccccc2)c1C(=O)Nc1nnc(N(C)Cc2ccccc2)s1`, the growth inhibition is -12.4% in assay [1] and -20.5% in assay [2]. For the same compound, the viability in assay [3] is 89.8%; in assay [4] it was 88.8%. The inhibition in assay [5] was 1.02%. Moreover, the RAM network inhibition in assay [6] was 9.12%.

Take `N#Cc1nc(COc2cccc(Cl)c2)oc1N1CCCC1`: the growth inhibition is 4.94% in assay [1] and 11.2% in assay [2]. The viability in assay [3] and in assay [4] was 82.7% throughout. In addition, the inhibition in assay [5] is -0.7%. Besides, the RAM network inhibition in assay [6] is 0.47%.

On to `CC(NC(=O)CN1CCN(Cc2ccc(Cl)cc2)C1=O)c1ccc2c(c1)OCCO2` (stereo not drawn), for which the growth inhibition is 2.64% in assay [1] and -21.2% in assay [2]. For the same compound, the viability in assay [3] is 84.1%; in assay [4], 86.3%. Besides, in assay [5], the inhibition is -0.3%. The RAM network inhibition in assay [6] is 0.27%.

In the case of `CCOCCn1c(-c2ccc(OC)cc2)nc2ccccc21`, the growth inhibition is -16.9% in assay [1] and -10.7% in assay [2]. Moreover, the viability is 93.6% in assay [3] and 82.8% in assay [4]. The inhibition in assay [5] was 1.63%. In assay [6], the RAM network inhibition was 5.07%.

Take `COc1ccc(OC)c(C2CC(=O)N3CN(c4ccc(C)c(Cl)c4)CSC3=C2C#N)c1` (stereo not drawn): the growth inhibition in assay [1] was -0.805%. The viability increase in assay [7] is -3.72%. Further, the viability in assay [3] is 90.6%; in assay [4], 94.4%. Moreover, the inhibition in assay [5] is 2.44%. For the same compound, the RAM network inhibition in assay [6] is 7.86%.

In the case of `CCC(C)N1CC23C=CC(O2)C(C(=O)OC)C3C1=O` (stereo not drawn), in assay [1], the growth inhibition is 0.035%. Further, in assay [7], the viability increase is 1.12%. Besides, the viability in assay [3] is 109%; in assay [4] it was 106%. Moreover, the inhibition in assay [5] is 0.115%. Moreover, the RAM network inhibition in assay [6] was 1.34%.

Consider `O=C(O)c1cccc(N2C(=O)C3CC=C(Cl)CC3C2=O)c1` (stereo not drawn), for which the growth inhibition in assay [1] is -4.4%; in assay [2], -10.2%. Besides, the figures for the viability in assay [3] and in assay [4] were 95.6% and 92.4%, respectively. For the same compound, the inhibition in assay [5] was 1.16%. Also, the RAM network inhibition in assay [6] is 3.38%.

As to `Brc1ccc(CSc2ncn[nH]2)cc1`, the growth inhibition was -0.435% in assay [1] and 12.1% in assay [2]. Also, the viability in assay [3] and in assay [4] was 95.3% throughout. Besides, the inhibition in assay [5] was 0.94%. Also, the RAM network inhibition in assay [6] was 0.27%.

For the compound `Cc1cccc(N(C)c2cc(C)nc3nc(C)nn23)c1`, the growth inhibition in assay [1] was -14.5%; in assay [2], -6.39%. Also, the viability in assay [3] was 64.8%; in assay [4] it was 53.3%. The inhibition in assay [5] is 2.03%. Also, the RAM network inhibition in assay [6] was 5.5%.

As for `O=C(Cn1c(=O)oc2cc(S(=O)(=O)N3CCCC3)ccc21)NCc1ccccn1`, the growth inhibition in assay [1] was 8.21%; in assay [2], 0.96%. In addition, the results for the viability in assay [3] and in assay [4] were 107% and 104%, respectively. Besides, in assay [5], the inhibition is 1.01%. In assay [6], the RAM network inhibition is -0.87%.

Take `COc1ccc(S(=O)(=O)N2CCN(c3ccc4nnc(-c5ccc(F)cc5)n4n3)CC2)cc1`: the growth inhibition in assay [1] was 16.1%. Besides, in assay [7], the viability increase is -6.07%. Further, the viability in assay [3] was 46.4%; in assay [4] it was 38.6%. Besides, the inhibition in assay [5] is 1.78%. The RAM network inhibition in assay [6] was 1.48%.
